{"data": "Published values collected from several papers", "Toll-like receptor 1/2": "Toll-like receptor 1/2 (Homo sapiens, UniProt O60603+Q15399)", "RORC": "Nuclear receptor ROR-gamma (RORC, Homo sapiens, UniProt P51449)", "lecA": "PA-I galactophilic lectin (lecA, Pseudomonas aeruginosa, UniProt Q05097)", "Chymotrypsinogen A": "Chymotrypsinogen A (Bos taurus, UniProt P00766)", "note": "Lines come from different studies, so protocols differ."}
{"Compound": "Cc1cc(Nc2cc3ncccc3c(N[C@@H]3C[C@H]4CC[C@@H](C3)N4CCC#N)n2)n[nH]1", "target": "Cyclin-dependent kinase 4, with cyclin D1 (CDK4, Homo sapiens, UniProt P11802)", "assay": "binding, competition with immobilised ligand", "quantity": "Kd", "value": "0.15 µM"}
{"Compound": "CNc1ccc(C(F)(F)F)cc1-n1cnc(-c2ccc(C(F)(F)F)cc2)c1", "target": "Toll-like receptor 1/2", "assay": "reporter gene, agonist", "quantity": "EC50", "value": "0.24 µM"}
{"Compound": "CCn1c(-c2nc3ccc(C(=O)N4CCCC(N)C4)cc3n2C)cc2ccccc21 (centres unmarked)", "target": "Muscarinic acetylcholine receptor M2 (CHRM2, Homo sapiens, UniProt P08172)", "assay": "calcium signal, agonist", "quantity": "EC50", "value": "> 15.8 µM"}
{"Compound": "O=S(=O)(c1cccc(C(F)(F)F)c1)N1CCc2ccc(OCc3c(Cl)ccnc3Cl)cc21", "target": "RORC", "assay": "ligand displacement, radioligand", "quantity": "IC50", "value": "0.078 µM"}
{"Compound": "CNc1ccc([N+](=O)[O-])cc1-n1cnc(-c2ccc(-c3ccccc3)cc2)c1", "target": "Toll-like receptor 1/2", "assay": "reporter gene, agonist", "quantity": "EC50", "value": "0.0847 µM"}
{"Compound": "O=C(Cn1cc(CN2CCN(c3cc4c(cc3F)c(=O)c(C(=O)O)cn4C3CC3)CC2)nn1)Nc1ccc(S[C@@H]2O[C@H](CO)[C@H](O)[C@H](O)[C@H]2O)cc1", "target": "lecA", "assay": "ligand displacement, FP", "quantity": "Ki", "value": "3.82 µM"}
{"Compound": "OC[C@@H]1[C@@H](O)[C@H](O)[C@@H](O)[C@@H]2O[C@H]12", "target": "Beta-glucosidase (GBA2, Homo sapiens, UniProt Q9HCG7)", "assay": "enzyme activity, inhibitor", "conditions": "pH 6, lysate", "quantity": "IC50", "value": "1.16 µM"}
{"Compound": "Cc1cnc(-c2ccc(-c3ccc(NC(=O)Nc4c(F)cc(F)cc4F)cc3F)c3c2C(=O)NC3)[nH]1", "target": "Tyrosine-protein kinase Fer (FER, Homo sapiens, UniProt P16591)", "assay": "binding, competition with immobilised ligand", "quantity": "Kd", "value": "0.014 µM"}
{"Compound": "CNc1ccc([N+](=O)[O-])cc1-n1cnc(-c2ccc(C3CCCCC3)cc2)c1", "target": "Toll-like receptor 1/2", "assay": "reporter gene, agonist", "quantity": "EC50", "value": "0.12 µM"}
{"Compound": "CCCC[C@H](NC(=O)[C@H](CCCCN)NC(=O)[C@H](CO)NC(=O)[C@H](CO)NC(=O)OCc1ccccc1)C(=O)N[C@@H](Cc1ccccc1)B(O)O", "target": "Chymotrypsinogen A", "assay": "enzyme activity, inhibitor, fluorescence", "quantity": "Ki", "value": "0.0181 µM"}
{"Compound": "CNc1ccc([N+](=O)[O-])cc1-n1cnc(-c2ccc3ccccc3c2)c1", "target": "Toll-like receptor 1/2", "assay": "reporter gene, agonist", "quantity": "EC50", "value": "0.42 µM"}
{"Compound": "COc1c(Cl)cccc1COc1ccc2c(c1)N(S(=O)(=O)c1cccc(C(F)(F)F)c1)CC2", "target": "RORC", "assay": "ligand displacement, radioligand", "quantity": "IC50", "value": "0.44 µM"}
{"Compound": "CC[C@H](C)[C@H](NC(=O)[C@H](Cc1ccccc1)NC(=O)[C@H](CCC(=O)O)NC(=O)[C@H](CCCCN)NC(=O)[C@H](C)NC(=O)[C@H](C)NC(=O)[C@H](CCC(N)=O)NC(=O)CNC(=O)[C@H](CCC(=O)O)NC(=O)[C@H](CC(C)C)NC(=O)[C@H](Cc1ccc(O)cc1)NC(=O)[C@H](CO)NC(=O)[C@H](CO)NC(=O)[C@@H](NC(=O)[C@H](CC(=O)O)NC(=O)[C@H](CO)NC(=O)[C@@H](NC(=O)[C@H](Cc1ccccc1)NC(=O)[C@@H](NC(=O)CNC(=O)[C@H](CCC(=O)O)NC(=O)[C@H](C)NC(=O)[C@@H](N)Cc1c[nH]cn1)[C@@H](C)O)[C@@H](C)O)C(C)C)C(=O)N[C@@H](C)C(=O)N[C@@H](Cc1c[nH]c2ccccc12)C(=O)N[C@@H](CC(C)C)C(=O)N[C@H](C(=O)N[C@@H](CCCCN)C(=O)NCC(=O)N[C@@H](CCCN=C(N)N)C(=O)NCC(=O)O)C(C)C", "target": "Gastric inhibitory polypeptide receptor (Mus musculus, UniProt Q0P543)", "assay": "reporter gene, agonist, luciferase", "quantity": "EC50", "value": "> 1 µM"}
{"Compound": "O=C(CCn1cc(CCN2CCN(c3cc4c(cc3F)c(=O)c(C(=O)O)cn4C3CC3)CC2)nn1)Nc1ccc(S[C@@H]2O[C@H](CO)[C@H](O)[C@H](O)[C@H]2O)cc1", "target": "lecA", "assay": "ligand displacement, FP", "quantity": "Ki", "value": "3.19 µM"}
{"Compound": "CCNc1ccc([N+](=O)[O-])cc1-n1cnc(-c2ccc([N+](=O)[O-])cc2)c1", "target": "Toll-like receptor 1/2", "assay": "reporter gene, agonist", "quantity": "EC50", "value": "> 100 µM"}
{"Compound": "O=S(=O)(c1cccc(Cl)c1)N1CCc2ccc(OCc3c(F)cccc3Cl)cc21", "target": "RORC", "assay": "ligand displacement, radioligand", "quantity": "IC50", "value": "0.37 µM"}
{"Compound": "CCCC[C@H](NC(=O)[C@H](CCC(N)=O)NC(=O)[C@H](CO)NC(=O)[C@H](Cc1ccccc1)NC(=O)CCCCCNC(=O)c1ccc(I)cc1)C(=O)N[C@@H](CCCBr)B(O)O", "target": "Chymotrypsinogen A", "assay": "enzyme activity, inhibitor, fluorescence", "quantity": "Ki", "value": "0.653 µM"}
{"Compound": "COc1ccccc1COc1ccc2c(c1)N(S(=O)(=O)c1cccc(C(F)(F)F)c1)CC2", "target": "RORC", "assay": "ligand displacement, radioligand", "quantity": "IC50", "value": "0.2 µM"}
{"Compound": "CCCC[C@H](NC(=O)[C@H](CCC(N)=O)NC(=O)[C@H](CO)NC(=O)CCCCCN)C(=O)N[C@@H](CCCBr)B(O)O", "target": "Chymotrypsinogen A", "assay": "enzyme activity, inhibitor, fluorescence", "quantity": "Ki", "value": "0.251 µM"}
{"Compound": "CNc1ccc([N+](=O)[O-])cc1-n1cnc(-c2ccc(C#N)cc2)c1", "target": "Toll-like receptor 1/2", "assay": "reporter gene, agonist", "quantity": "EC50", "value": "0.21 µM"}
